In the library only some 4.8% were active in any assay of this set; here they are far more common.
ERb coact inh = blocks coactivator binding to human estrogen receptor beta | Q92731 | TR-FRET ER-beta LBD / SRC1-Cy5 peptide binding; receptor agonist-loaded with 1 µM estradiol | inhibition, % at 25.6 µM | 1.3% of 86,000 active;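 active = compounds whose percent inhibition of the receptor-coactivator binding signal exceeds about 50% in the single-dose screen, limit read from the data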;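 note: 0% = receptor plus peptide wells without compound and 100% = peptide-only wells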
RORa activator = RORA (human) activation | CHO-K1 Gal4-RORA LBD luciferase reporter, luminescence; percent increase over mock-subtracted basal signal | AID 560 | P35398 | 1.5% of 65,000 active | activation, % at 10 µM;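 active = activation above the mean of all tested compounds plus 3 SD, cut at about 49% in these data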;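 note: 0% = DMSO-treated RORA cells and 100% = added signal equal to DMSO minus mock-transfected cells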
ERa SRC1 inh = blocks coactivator binding to human estrogen receptor alpha | P03372 | TR-FRET ER-alpha LBD / SRC-1 peptide, estradiol-bound | inhibition, % at 25.6 µM | 1.7% of 86,000 active | AID 629; in the data active = inhibition above about 50%;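 note: 0% = receptor plus peptide control and 100% = peptide only without receptor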
PTK2B oligo ant = blocks oligomerization of human Pyk2 in cells | Q14289 | Q293 cells, Pyk2 FERM NanoBiT luminescence; hits give low values | 0.83% of 99,000 active | AID 1347419 | z-score (the deposit names both 25 µM and 10 µM);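 active = Z-score of -3 or lower, scaled per plate to the spread of control and sample wells; inactive = z-score above -3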;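 note: negative z-score means lost luminescence so less FERM oligomerization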
Target sequence (Q14289 whole entry, looked up): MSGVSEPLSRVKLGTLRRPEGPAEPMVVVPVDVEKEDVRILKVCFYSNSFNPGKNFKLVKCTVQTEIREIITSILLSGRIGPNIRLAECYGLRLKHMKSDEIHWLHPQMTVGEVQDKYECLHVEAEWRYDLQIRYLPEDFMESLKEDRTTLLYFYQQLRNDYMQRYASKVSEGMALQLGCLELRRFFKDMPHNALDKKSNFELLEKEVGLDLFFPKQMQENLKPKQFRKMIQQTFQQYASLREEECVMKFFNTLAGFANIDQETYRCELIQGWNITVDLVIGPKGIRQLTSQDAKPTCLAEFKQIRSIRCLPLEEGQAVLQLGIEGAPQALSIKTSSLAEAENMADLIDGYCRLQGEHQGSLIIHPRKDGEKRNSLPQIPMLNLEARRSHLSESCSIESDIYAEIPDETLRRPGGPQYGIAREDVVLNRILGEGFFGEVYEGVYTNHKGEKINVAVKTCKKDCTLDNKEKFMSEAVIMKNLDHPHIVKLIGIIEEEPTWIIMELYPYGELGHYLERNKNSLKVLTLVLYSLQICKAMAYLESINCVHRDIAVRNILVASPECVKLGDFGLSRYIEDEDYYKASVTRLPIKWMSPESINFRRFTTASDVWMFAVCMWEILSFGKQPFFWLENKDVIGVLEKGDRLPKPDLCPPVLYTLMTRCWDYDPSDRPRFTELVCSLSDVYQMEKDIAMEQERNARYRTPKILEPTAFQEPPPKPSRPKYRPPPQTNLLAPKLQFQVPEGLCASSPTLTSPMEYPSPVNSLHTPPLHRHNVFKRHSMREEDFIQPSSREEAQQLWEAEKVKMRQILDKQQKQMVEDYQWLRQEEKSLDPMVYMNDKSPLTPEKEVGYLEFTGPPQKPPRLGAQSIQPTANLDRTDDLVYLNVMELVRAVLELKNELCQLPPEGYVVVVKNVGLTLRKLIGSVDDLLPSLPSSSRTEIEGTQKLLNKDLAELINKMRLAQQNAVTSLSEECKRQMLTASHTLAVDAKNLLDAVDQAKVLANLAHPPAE
SF-1 act = activates the human nuclear receptor SF-1 | activation, % at 10 µM | 1.9% of 65,000 active | CHO-K1 Gal4-SF-1 LBD luciferase reporter; % increase over DMSO SF-1-specific signal | Q13285;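 active = activation above the mean activation of all tested compounds plus 3 SD, cut at about 50% in these data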
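material = CHO-K1 cells with Gal4–hSF-1 LBD chimera plus Gal4-driven luciferase | compound = 10 µM single point, 1% DMSO | incubation = 20 h compound exposure at 37 °C after 1 h cell settling | measured by = SteadyLite luciferase luminescence | evaluation = percent activation relative to DMSO median and mock-transfected background | control set = DMSO negative control and −SF1 background wells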
ERa coact pot = ER-alpha (human) coactivator binding potentiation; 1.3% of 86,000 active; coactivator binding (% of control), % at 25.6 µM; TR-FRET ERalpha-LBD/SRC-Cy5 coactivator binding, 2 h; 100 = basal binding, no effect; in the data active = activity above about 200%;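 note: binding measured in presence of low estradiol as agonist stimulus; 0% = peptide alone without receptor and 100% = receptor with peptide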
Numbers without * were called inactive; [ ] = another dose, or the depositor's remark.

`Cc1cc(C)cc(CSCC(=O)N/N=C/c2ccc(OCC(=O)NCc3ccco3)cc2)c1` gave PTK2B oligo ant -3.1*.
For CSc1nc2sc3c(c2c2nnnn12)CC(C)(C)OC3 the results were ERb coact inh -1, RORa activator -8, ERa SRC1 inh 2, SF-1 act -2 and ERa coact pot 121.
For COc1ccc(C)cc1-n1nnnc1SCC(=O)NC(=O)NCc1ccco1 the results were ERb coact inh 46, RORa activator 9, ERa SRC1 inh 73*, PTK2B oligo ant 0.47, SF-1 act 13 and ERa coact pot 50.
For COc1ccc(-c2noc(CSc3nnc(Cc4ccccc4)n3-c3cccc(C)c3)n2)cc1OC the results were ERb coact inh -1, RORa activator 2, ERa SRC1 inh 2, PTK2B oligo ant -2, SF-1 act -2 and ERa coact pot active[fluorescence artefact?].
For COc1ccc(CCn2c(SCC(=O)Nc3cc(C)on3)nc3ccsc3c2=O)cc1OC the results were ERb coact inh 1, RORa activator -5, ERa SRC1 inh -3, PTK2B oligo ant -1.3, SF-1 act -1 and ERa coact pot 314*.
`c1ccc(CCn2nnnc2CN2CCCc3ccccc32)cc1` gave ERb coact inh -13, RORa activator 51*, ERa SRC1 inh -8, PTK2B oligo ant 4.3, SF-1 act 21 and ERa coact pot 119.
`O=C(Nc1ccc(N2CCOCC2)c(Cl)c1)C1CCCCC1` gave ERb coact inh 9, RORa activator 49*, ERa SRC1 inh -2, PTK2B oligo ant -0.59, SF-1 act 47 and ERa coact pot 121.
For O=C(CCC(=O)N(c1ccc(F)cc1)C(C(=O)NC1CCCC1)c1ccncc1)Nc1cccnc1 (configuration not stated) the results were ERb coact inh 3, ERa SRC1 inh -4, PTK2B oligo ant -0.06 and ERa coact pot 116.
For O=C(NCc1ccco1)c1sc(=S)n2c1[nH]c(=O)c1ccccc12 the results were ERb coact inh 30, RORa activator -4, ERa SRC1 inh 18, PTK2B oligo ant 0.82, SF-1 act 0 and ERa coact pot 33.
Screening C=C(C)C(=O)Nc1ccc(OC(F)(F)C(F)F)c(NC(=O)C(=C)C)c1 returned ERb coact inh -14, ERa SRC1 inh -38, PTK2B oligo ant -0.07 and ERa coact pot 210*.
COc1ccc(C2(C(=O)NC3CCCCC3)CCOCC2)cc1OC was read as ERb coact inh -32, ERa SRC1 inh 1, PTK2B oligo ant 0.47 and ERa coact pot 92.
N#CC1=C(N)SC(N)=C(C#N)C1CCC1CCCCC1 was read as ERb coact inh 11, RORa activator 16, ERa SRC1 inh 15, SF-1 act -11 and ERa coact pot 242*.
Cc1c(C2Nc3ccccc3NC3=C2C(=O)CC(C)(C)C3)cnn1C (configuration not stated) was read as ERb coact inh 0, RORa activator 9, ERa SRC1 inh 2, PTK2B oligo ant 0.76, SF-1 act -6 and ERa coact pot 123.
`CCOC(=O)C1=C(C)NC(C)=C(C(=O)OCC)C1C(=O)OCC(=O)N1CCC(C)CC1` gave ERb coact inh -8, RORa activator -28, ERa SRC1 inh -10, PTK2B oligo ant -0.07, SF-1 act -9 and ERa coact pot 101.
Screening Nc1c(S(=O)(=O)c2ccccc2)c2nc3ccccc3nc2n1/N=C/c1ccco1 returned ERb coact inh 48, RORa activator -17, ERa SRC1 inh 32, PTK2B oligo ant -0.9, SF-1 act -21 and ERa coact pot 61.
COC(=O)c1sc2nc(-c3ccco3)ccc2c1N was read as ERb coact inh 73*, RORa activator 26, ERa SRC1 inh 54*, PTK2B oligo ant 1, SF-1 act 66* and ERa coact pot 66.
Cn1c(SCC(=O)c2ccccc2)nnc1-c1cnccn1 was read as ERb coact inh 3, RORa activator 30, ERa SRC1 inh 16, PTK2B oligo ant 0.14, SF-1 act 61* and ERa coact pot 90.
O=C(NCCC1=CCCCC1)C1CCN(S(=O)(=O)c2cccc3nsnc23)CC1 was read as ERb coact inh 15, RORa activator -16, ERa SRC1 inh -6, PTK2B oligo ant 0.32, SF-1 act 2 and ERa coact pot 103.
`c1ccc(OCCn2cnc3ccccc32)cc1` gave ERb coact inh -2, RORa activator -5, ERa SRC1 inh -5, PTK2B oligo ant 0.71, SF-1 act -3 and ERa coact pot 105.
For CCCn1nnc(NC(=O)c2cccc(OCC)c2)n1 the results were ERb coact inh -33, RORa activator 52*, ERa SRC1 inh -21, PTK2B oligo ant -0.08, SF-1 act 66* and ERa coact pot 111.
O=C1c2ccccc2C(=O)N1CCN1CCc2ccccc21 was read as ERb coact inh -4, RORa activator 37, ERa SRC1 inh -17, PTK2B oligo ant 0.09, SF-1 act 52* and ERa coact pot 108.
Screening O=C1OC(/C=C/c2ccc(Cl)cc2)=NC/1=C/c1ccco1 returned PTK2B oligo ant 0.3.
`COc1ccccc1Oc1nc(-c2ccccc2)cc(C)c1S(C)(=O)=O` gave ERb coact inh 4, ERa SRC1 inh -6, PTK2B oligo ant -3.5* and ERa coact pot 97.
CCn1cc(C(=O)N2CCCc3ccccc32)c2cc(OC)c(OC)cc2c1=O was read as ERb coact inh 2, RORa activator 0, ERa SRC1 inh 0, PTK2B oligo ant -0.01, SF-1 act -3 and ERa coact pot 110.
`COc1cc(/C=C2\OC(=O)c3c(OC)cccc32)ccc1O` gave PTK2B oligo ant -1.
`CC(=O)Nc1cccc(-c2nnc(-c3ccccc3)o2)c1` gave ERb coact inh -5, RORa activator 28, ERa SRC1 inh -20, PTK2B oligo ant -0.72, SF-1 act 51* and ERa coact pot 99.
`N#CC(C(=O)NCCc1ccccc1)c1nc2ccccc2nc1N1CCCCC1` (configuration not stated) gave ERb coact inh -10, RORa activator -36, ERa SRC1 inh -4, PTK2B oligo ant 0.85, SF-1 act -10 and ERa coact pot 113.
Screening COc1cccc(-n2nnnc2SCC(=O)Nc2ccc3c(c2)OCCO3)c1 returned PTK2B oligo ant 1.4.
For O=C(NNC(=O)C1CCN(Cc2ccccc2)CC1)c1cccc(Cl)c1 the results were PTK2B oligo ant 0.57.

From PubChem
